# Assay outcomes (PubChem BioAssay)
# HSP90 inh = inhibitors of HSP90 luciferase refolding in rabbit reticulocyte lysate | luciferase refolding luminescence, 3 h | inhibition, % at 5.6 µM | 290,000 compounds, 0.91% hits | AID 1789;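 active means inhibition above the screen-wide mean plus 3 SD, computed separately per campaign, cut at about 16% in these data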;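 further: 0% = DMSO wells and 100% = 60 µM geldanamycin wells; inhibitors lower the luminescence because luciferase stays unfolded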
# SENP8 block-1 = SENP8 protease inhibition; inhibition, % at 10 µM; 330,000 compounds, 1.2% hits; Q96LD8; purified SENP8, Z-RLRGG-aminoluciferin cleavage, luminescence; in the data active means inhibition above about 50%
# Target sequence (Q96LD8 whole entry, looked up): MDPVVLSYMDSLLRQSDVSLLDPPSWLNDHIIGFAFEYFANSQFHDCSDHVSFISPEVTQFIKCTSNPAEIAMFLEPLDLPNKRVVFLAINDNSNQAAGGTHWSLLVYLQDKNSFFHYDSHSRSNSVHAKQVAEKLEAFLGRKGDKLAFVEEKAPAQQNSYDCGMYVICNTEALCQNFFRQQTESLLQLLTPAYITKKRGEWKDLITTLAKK
# SENP1 inh = SENP1 (human) catalytic domain inhibition; Q9P0U3; recombinant SENP1 catalytic domain, CyPet-SUMO1-YPet FRET cleavage; inhibition, % at 10 µM; 360,000 compounds, 0.21% hits; AID 624204;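 active means inhibition at least 30% at 10 µM, raw YFP signal under a set limit, fluorescence ratio 0.5 to 1.5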;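 further: 0% = enzyme with DMSO and 100% = no enzyme wells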
# Target sequence (Q9P0U3 419-644 limits assumed): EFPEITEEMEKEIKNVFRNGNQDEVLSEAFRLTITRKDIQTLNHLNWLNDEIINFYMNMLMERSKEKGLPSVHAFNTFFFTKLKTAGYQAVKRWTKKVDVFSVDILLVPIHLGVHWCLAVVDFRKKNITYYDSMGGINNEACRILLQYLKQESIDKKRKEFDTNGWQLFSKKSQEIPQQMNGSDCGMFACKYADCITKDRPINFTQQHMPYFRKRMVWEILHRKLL
#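 Controls: no-enzyme wells low, DMSO-plus-enzyme wells high control. Test system: human recombinant His6-tagged SENP1 catalytic domain enzyme. Reagent: SFCypet-SUMO1-SFYpet FRET protein substrate, 25 nM final. Doses: one dose per compound, 10 µM, 0.5% DMSO. Detection: FRET, CFP and YFP emission. Timing: 50 min reaction at room temperature.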
# SENP8 block-2 = blocks human SENP8 cleavage of Nedd8 substrate | recombinant SENP8, Nedd8 substrate fluorescence | inhibition, % at 20 µM | 360,000 compounds, 0.64% hits; in the data active means inhibition mostly above about 40%, no sharp cut-off; inactive means mostly below about 27%
# SENP7 block = blocks the human protease SENP7; 330,000 compounds, 1.5% hits; recombinant SENP7, Z-RLRGG-aminoluciferin luminescence, 40 min; Q9BQF6; inhibition, % at 5 µM;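 active means inhibition above about 50% at the single test dose, limit read from the data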;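 further: plate controls were DMSO with enzyme for no effect and no enzyme buffer wells for full effect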
# SENP6 block = inhibitors of human SENP6 protease; 330,000 compounds, 1.8% hits; inhibition, % at 10 µM; Q9GZR1; Recombinant SENP6 catalytic domain, aminoluciferin luminescence;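 active means inhibition above about 50% at the single tested dose, limit read from the data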;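 further: plate controls were DMSO wells with enzyme for no effect and DMSO wells lacking enzyme for full effect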
# SENP8 inh conf = SENP8 (human) inhibition, single concentration confirmation | shares compounds with SENP8 block-2 | purified SENP8, Nedd8-AMC/pro-Nedd8 cleavage fluorescence, 30 min | inhibition, % at 25 µM | 1,400 compounds, 15% hits | AID 624319; in the data active means inhibition mostly above about 39%, no sharp cut-off; inactive means mostly below about 34%
# * = called active by the depositor; i = inactive; / = not tested or not shown; ! = repeats disagree. Only some compounds are listed: those with a hit (about 2.9% of all), similar ones and a draw of the others.
SMILES,HSP90 inh,SENP8 block-1,SENP1 inh,SENP8 block-2,SENP7 block,SENP6 block,SENP8 inh conf
COc1cc(OC)c(NC(=O)[C@@H]2CCC(=O)N2C2OC(=O)c3c2ccc(OC)c3OC)cc1Cl (stereo partly drawn),0,1,-3,51*,-10,-2,7
COc1cc(NC(=O)CCc2c(C)noc2C)c(C(=O)O)cc1OC,/,/,0,0,/,/,/
CC(C)(C)c1ccc(C(=O)Nc2cccc([N+](=O)[O-])c2)cc1,0,/,0,1,/,/,/
CC(C(=O)O/N=C(\N)c1ccccn1)c1ccc([N+](=O)[O-])cc1 (stereo not drawn),3,4,1,8,4,10,/
CC[C@@]1(C(=O)OC)N[C@H](CN(C)C(=O)Nc2ccc(F)cc2)[C@@H]2C(=O)N(C)C(=O)[C@@H]21,/,-12,2,12,-2,-9,/
COc1cccc(NC(=O)COC(=O)COc2ccccc2[N+](=O)[O-])c1,2,-9,5,10,-3,-27,/
Cc1[nH]n(-c2ccc(F)cc2)c(=O)c1/C=N/c1sc2c(c1C#N)CCCC2,3,8,1,48*,8,11,23
Cn1c(Cc2ccccc2)nnc1SCC(=O)c1cccs1,2,3,1,40*,2,19,13
COc1ccc(-c2csc(NC(=S)NC(=O)/C=C/c3ccco3)n2)cc1Br,5,-5,-2,43*,-3,-13,16
CC1CN(N=Cc2ccc([N+](=O)[O-])o2)C(=N)O1 (stereo not drawn),/,/,-2,48*,/,/,29
CCOC(=O)C1=CN(Cc2cccc(-c3cccnc3)c2)S(=O)(=O)N(C)C1C (stereo not drawn),/,/,1,10,0,/,/
C[C@@H](OC(=O)c1[nH]cnc1C(=O)N1CCc2ccccc2C1)c1ccccc1,/,6,-1,52*,4,6,86*
CCOC(=O)C1=C(C)NC(=O)NC1c1ccc(OCCO)c(OC)c1 (stereo not drawn),1,-8,1,40*,-6,-6,3
O=C(Nc1ccc2c(c1)OCCO2)c1ccc(Br)s1,12,/,-1,13,/,/,/
Nn1c(-c2ccccc2Cl)nnc1-c1ccccc1Cl,0,-6,1,40*,9,13,9
CCOc1ccc(C(c2c(C)[nH][nH]c2=O)c2c(C)[nH][nH]c2=O)cc1OC,2,-2,1,54*,10,-3,35
COC(=O)c1ccc(C)cc1C1CN=NC12Cc1cc(C)ccc1C2=O (stereo not drawn),/,/,0,57*,/,/,33
CCOC(=O)CCCCCNC(=O)c1ccc(F)cc1F,/,0,2,11,4,-9,/
CN(/C(=N/S(=O)(=O)c1cccs1)c1ccccc1)c1ccccc1,-4,4,3,5,5,5,/
Cc1ccc2[nH]c(C)c(/C=C/c3cc[n+](C)cc3)c2c1,2,7,-24,40*,1,-6,32
C=CCNC(=S)NN=C1CCC(c2ccccc2)CC1 (stereo not drawn),-4,15,1,45*,-3,10,18
Clc1ccc(-n2nnc(-c3cccnc3Cl)n2)cn1,3,-14,-2,i,7,-11,/
COc1ccccc1N1C(=O)C2C(c3ccc(F)cc3)NN(C(=O)c3ccc(C)cc3)C2C1=O (stereo not drawn),4,-1,3,44*,6,-13,21
Cc1ccc(O)c(NC(=O)c2ccc3c(c2)C(=O)N(CC(C)C)C3=O)c1,0,1,0,17,32,-3,/
CC1CN(c2ccc([N+](=O)[O-])c(NCCOc3ccccc3)c2)CC(C)N1 (stereo not drawn),1,1,1,38*,1,-15,6
SMILES,HSP90 inh,SENP8 block-1,SENP1 inh,SENP8 block-2,SENP7 block,SENP6 block,SENP8 inh conf
COCOc1cc(O)c(C(=O)/C=C/c2ccccc2)c(OCOC)c1,/,12,3,51*,-9,7,6
O=C(NCCN1CCOCC1)c1ccc([N+](=O)[O-])cc1[N+](=O)[O-],1,5,-2,46*,-9,-12,17
CCOC(=O)C1(C)CCN1C(=O)c1ccc(C(C)(C)C)cc1 (stereo not drawn),/,/,-1,16,/,/,/
Cc1ccc(NC(=O)CN2C(=O)S/C(=C/c3ccc(-c4cccc(C(=O)O)c4)o3)C2=O)cc1,0,/,-29,-273,/,/,/
CCN1C(=O)[C@@H]2[C@@H](c3ccc(SC4CCCCC4)cc3)N3CCCC[C@@]3(C(=O)OC)[C@@H]2C1=O,/,0,-35,-12,-3,10,/
O=C(Nc1ccc(N2CCN(C(=O)c3ccc(Cl)cc3)CC2)cc1)c1ccc([N+](=O)[O-])o1,0,/,3,33*,/,/,26
Clc1ccc(-c2nc3c4ccccc4ccn3c2CC2CCCCC2)cc1,/,/,-2,-385,/,/,/
O=C(CCN1C(=O)/C(=C/c2ccc(Cl)cc2)SC1=S)Nc1cccc(C(=O)O)c1,5,34,1,18,5,8,/
CCNC(=S)NNc1ccccc1,0,3,0,43*,-1,0,2
O=C1c2ccccc2-c2c1cccc2C(=O)N(CCO)CCO,1,-2,2,10,4,0,/
Cc1cc(C)cc(NC(=O)CN(C)S(=O)(=O)c2cnc[nH]2)c1,3,-6,-1,42*,1,0,-5
Nc1cc(Cl)nc(N/N=C/c2ccccc2[N+](=O)[O-])n1,1,9,3,52*,6,-10,29
CC1=C(C(=O)N(C)C)CC(CC(=O)NCc2cccc3ccccc23)C(=O)N1Cc1ccccc1 (stereo not drawn),/,/,0,-1,/,/,/
CCOc1ccc2nc(NC(=O)COC)sc2c1,1,1,-1,-9,28,-26,/
CCOc1ccccc1NC1=C(Cl)C(=O)N(Cc2ccccc2)C1=O,9,-4,2,41*,-9,-12,17
O=C(O)CCC1OC(=O)C(O)=C1c1ccccc1 (stereo not drawn),/,-3,-3,40*,5,-3,7
COc1cc(O)c2c(c1)OC(c1ccc(O)cc1)CC2=O (stereo not drawn),-8,6,-3,74*,0,-9,18
Cc1ccc(C(=O)Nc2ccccc2C(=O)N2CCCCCC2)cc1,-2,-2,0,12,-3,-5,/
Nc1c(NCCCN2CCOCC2)c2ccccc2oc1=O,1,4,0,38*,0,5,-6
